Data as given in ChEMBL document CHEMBL4152279, “Synthesis, cytotoxic evaluation and target identification of thieno[2,3-d]pyrimidine derivatives with a dithiocarbamate side chain at C2 position” (Eur J Med Chem, 2018).
The source made the active and inactive calls. The calls are words filed in the database; no cut-off is given here.

Experiments:
[1] = molecular target: Probable ATP-dependent RNA helicase DDX17 (Homo sapiens) (UniProt Q92841); experiment: Binding affinity to DDX17 in human A549 cells at 0.15 mM after 4 hrs by HPLC-MS based pull down assay relative to control; format: cell-based
Outline: (§1)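 A549 lysate in NETN buffer (pH 8.0, 0.5% NP-40) incubated with biotinylated probe (0.15 mM final) 4 h at 4 °C, with biotin or control probe as comparators. Streptavidin Dynabeads 1 h at 4 °C, six NETN washes, proteins eluted by boiling in SDS buffer. After trypsin digestion, identification by LC-MS/MS on Q Exactive HF.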

Sus scrofa [2] = species: Sus scrofa; experiment: Inhibition of nocodazole binding to porcine tubulin treated 2 hrs post colchicine treatment by pull down assay
Outline: (§2)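 Porcine neuronal tubulin was preincubated with excess taxol, colchicine, vinblastine or nocodazole for 2 h at 4 °C. Biotinylated probe was then added in NETN buffer, followed by streptavidin Dynabead pull-down for 1 h at 4 °C and six washes. Bound α-tubulin was detected by SDS–PAGE and immunoblot. Three independent experiments.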

Sus scrofa [3] = species: Sus scrofa; experiment: Inhibition of vinblastine binding to porcine tubulin treated 2 hrs post colchicine treatment by pull down assay; outline: as §2
Sus scrofa [4] = species: Sus scrofa; experiment: Inhibition of colchicine binding to porcine tubulin treated 2 hrs post colchicine treatment by pull down assay; outline: as §2
[5] = molecular target: Serine/arginine-rich splicing factor 9 (Homo sapiens) (UniProt Q13242); experiment: Binding affinity to serine/arginine-rich-splicing factor 9 in human A549 cells at 0.15 mM after 4 hrs by HPLC-MS based pull down assay relative to control; format: cell-based; outline: as §1
[6] = molecular target: T1, RNA-binding protein EWS (Homo sapiens) (UniProt Q01844); experiment: Binding affinity to RNA-binding protein EWS isoform 6 in human A549 cells at 0.15 mM after 4 hrs by HPLC-MS based pull down assay relative to control; format: cell-based; outline: as §1
T1 sequence (whole entry): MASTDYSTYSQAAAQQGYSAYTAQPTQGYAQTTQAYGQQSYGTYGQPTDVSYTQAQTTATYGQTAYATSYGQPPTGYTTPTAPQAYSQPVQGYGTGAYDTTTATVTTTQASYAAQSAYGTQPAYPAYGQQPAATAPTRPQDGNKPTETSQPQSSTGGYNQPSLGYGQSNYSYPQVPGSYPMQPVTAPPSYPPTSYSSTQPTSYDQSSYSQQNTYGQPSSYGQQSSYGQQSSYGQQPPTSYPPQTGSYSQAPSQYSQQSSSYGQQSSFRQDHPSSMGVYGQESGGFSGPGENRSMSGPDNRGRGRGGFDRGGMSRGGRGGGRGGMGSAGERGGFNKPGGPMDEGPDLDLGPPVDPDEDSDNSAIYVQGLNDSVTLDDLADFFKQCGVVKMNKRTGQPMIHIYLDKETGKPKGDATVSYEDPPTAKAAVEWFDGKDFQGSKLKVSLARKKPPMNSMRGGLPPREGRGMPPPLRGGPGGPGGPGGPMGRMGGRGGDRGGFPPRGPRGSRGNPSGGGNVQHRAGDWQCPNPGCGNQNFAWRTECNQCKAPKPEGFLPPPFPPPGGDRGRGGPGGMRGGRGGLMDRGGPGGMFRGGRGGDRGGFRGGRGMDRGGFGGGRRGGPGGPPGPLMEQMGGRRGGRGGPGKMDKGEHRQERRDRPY

Sus scrofa [7] = species: Sus scrofa; experiment: Inhibition of taxol binding to porcine tubulin preincubated with tubulin followed by taxol treatment measured after 2 hrs by immunoblot analysis
Sus scrofa [8] = species: Sus scrofa; experiment: Binding affinity to porcine tubulin after overnight incubation by streptavidin pull down assay
Outline: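 Purified porcine neuronal tubulin incubated with biotin, biotinylated probe or control probe in NETN buffer at 4 °C. Streptavidin Dynabeads 1 h at 4 °C, six washes, then SDS-PAGE and α-tubulin immunoblot.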

A549 = experiment: Binding affinity to tubulin alpha-3E in human A549 cells at 0.15 mM after 4 hrs by HPLC-MS based pull down assay relative to control; format: cell-based; outline: as §1
[9] = molecular target: T2, ATP-dependent RNA helicase DDX1 (Homo sapiens) (UniProt Q92499); experiment: Binding affinity to DDX1 in human A549 cells at 0.15 mM after 4 hrs by HPLC-MS based pull down assay relative to control; format: cell-based; outline: as §1
T2 sequence (whole entry): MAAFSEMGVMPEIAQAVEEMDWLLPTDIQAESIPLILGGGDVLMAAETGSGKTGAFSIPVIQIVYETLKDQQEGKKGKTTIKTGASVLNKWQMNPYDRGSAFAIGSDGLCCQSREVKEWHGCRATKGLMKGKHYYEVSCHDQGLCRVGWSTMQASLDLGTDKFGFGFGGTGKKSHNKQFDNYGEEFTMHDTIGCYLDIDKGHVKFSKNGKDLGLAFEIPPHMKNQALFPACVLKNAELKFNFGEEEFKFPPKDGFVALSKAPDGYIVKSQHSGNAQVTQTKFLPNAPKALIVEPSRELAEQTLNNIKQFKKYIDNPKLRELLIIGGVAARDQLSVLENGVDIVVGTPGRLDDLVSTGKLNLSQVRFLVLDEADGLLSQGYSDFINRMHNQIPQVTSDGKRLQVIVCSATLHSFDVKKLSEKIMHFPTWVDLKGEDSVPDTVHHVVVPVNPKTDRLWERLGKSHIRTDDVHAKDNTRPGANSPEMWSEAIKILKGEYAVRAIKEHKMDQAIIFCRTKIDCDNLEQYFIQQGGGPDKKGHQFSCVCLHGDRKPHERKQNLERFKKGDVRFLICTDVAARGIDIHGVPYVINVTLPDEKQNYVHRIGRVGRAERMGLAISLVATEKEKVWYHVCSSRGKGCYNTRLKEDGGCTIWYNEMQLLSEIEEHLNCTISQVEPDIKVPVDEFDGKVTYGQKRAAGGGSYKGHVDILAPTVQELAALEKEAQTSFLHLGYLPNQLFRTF

Sus scrofa [10] = species: Sus scrofa; experiment: Inhibition of vinblastine binding to porcine tubulin preincubated with tubulin followed by vinblastine treatment measured after 2 hrs by immunoblot analysis
[11] = molecular target: Tubulin alpha-1C chain (Homo sapiens) (UniProt Q9BQE3); experiment: Binding affinity to tubulin alpha-1C in human A549 cells at 0.15 mM after 4 hrs by HPLC-MS based pull down assay relative to control; format: cell-based; outline: as §1
[12] = molecular target: Serine/arginine-rich splicing factor 1 (Homo sapiens) (UniProt Q07955); experiment: Binding affinity to serine/arginine-rich-splicing factor 1 in human A549 cells at 0.15 mM after 4 hrs by HPLC-MS based pull down assay relative to control; format: cell-based; outline: as §1
[13] = molecular target: T1, RNA-binding protein EWS (Homo sapiens); experiment: Binding affinity to RNA-binding protein EWS in human A549 cells at 0.15 mM after 4 hrs by HPLC-MS based pull down assay relative to control; format: cell-based; outline: as §1

Chain of Serine/arginine-rich splicing factor 1 (Homo sapiens) (Q07955 whole entry): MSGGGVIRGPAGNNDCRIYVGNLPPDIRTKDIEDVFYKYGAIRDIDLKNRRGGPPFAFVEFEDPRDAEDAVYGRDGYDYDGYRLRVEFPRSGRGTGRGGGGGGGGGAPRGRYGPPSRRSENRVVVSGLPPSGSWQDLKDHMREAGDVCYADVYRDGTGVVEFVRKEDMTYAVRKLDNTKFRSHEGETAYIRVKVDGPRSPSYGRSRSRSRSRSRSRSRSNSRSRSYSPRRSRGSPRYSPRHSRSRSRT
Chain of Tubulin alpha-1C chain (Homo sapiens) (Q9BQE3 whole entry, looked up): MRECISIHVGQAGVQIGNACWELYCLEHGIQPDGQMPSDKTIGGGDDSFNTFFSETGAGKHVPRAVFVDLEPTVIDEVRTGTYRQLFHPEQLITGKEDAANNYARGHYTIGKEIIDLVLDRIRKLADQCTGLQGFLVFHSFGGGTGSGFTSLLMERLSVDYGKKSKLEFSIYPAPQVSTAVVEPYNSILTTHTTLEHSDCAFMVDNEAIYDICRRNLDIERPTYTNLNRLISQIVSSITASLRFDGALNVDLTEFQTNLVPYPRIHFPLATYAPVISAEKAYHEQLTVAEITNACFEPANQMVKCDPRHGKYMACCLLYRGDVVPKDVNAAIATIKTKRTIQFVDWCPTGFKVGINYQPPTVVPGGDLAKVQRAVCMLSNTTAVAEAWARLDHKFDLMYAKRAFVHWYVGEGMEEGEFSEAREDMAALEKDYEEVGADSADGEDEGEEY
Chain of Probable ATP-dependent RNA helicase DDX17 (Homo sapiens) (Q92841 whole entry): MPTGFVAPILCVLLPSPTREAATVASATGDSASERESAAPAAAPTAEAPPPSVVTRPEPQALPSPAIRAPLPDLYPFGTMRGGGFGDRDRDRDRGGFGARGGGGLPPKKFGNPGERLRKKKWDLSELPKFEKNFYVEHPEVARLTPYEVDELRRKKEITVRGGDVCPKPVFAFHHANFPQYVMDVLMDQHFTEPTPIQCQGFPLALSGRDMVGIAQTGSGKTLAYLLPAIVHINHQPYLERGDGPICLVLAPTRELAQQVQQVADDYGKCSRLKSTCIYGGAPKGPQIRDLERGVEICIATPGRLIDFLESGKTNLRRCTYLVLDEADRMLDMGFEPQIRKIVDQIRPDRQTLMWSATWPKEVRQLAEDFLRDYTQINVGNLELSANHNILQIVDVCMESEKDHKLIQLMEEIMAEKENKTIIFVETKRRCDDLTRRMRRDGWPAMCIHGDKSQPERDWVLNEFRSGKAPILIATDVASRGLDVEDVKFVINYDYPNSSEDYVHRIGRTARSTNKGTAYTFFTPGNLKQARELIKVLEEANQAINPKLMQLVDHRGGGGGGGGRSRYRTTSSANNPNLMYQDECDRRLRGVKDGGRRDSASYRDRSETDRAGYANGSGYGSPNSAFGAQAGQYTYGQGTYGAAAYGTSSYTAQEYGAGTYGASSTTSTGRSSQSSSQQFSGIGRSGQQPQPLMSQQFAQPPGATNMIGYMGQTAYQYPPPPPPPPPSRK
Chain of Serine/arginine-rich splicing factor 9 (Homo sapiens) (Q13242 whole entry, canonical isoform): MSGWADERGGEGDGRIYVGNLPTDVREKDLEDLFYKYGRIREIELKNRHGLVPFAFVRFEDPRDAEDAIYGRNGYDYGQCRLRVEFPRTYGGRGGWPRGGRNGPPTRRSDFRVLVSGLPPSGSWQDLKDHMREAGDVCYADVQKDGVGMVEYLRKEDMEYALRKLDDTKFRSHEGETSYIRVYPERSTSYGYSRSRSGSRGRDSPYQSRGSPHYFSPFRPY

## Cc1cc2c(=O)[nH]c(CSC(=S)N(CCCNC(=O)CCCC[C@@H]3SC[C@@H]4NC(=O)N[C@@H]43)Cc3ccc(C#N)cc3)nc2s1
[1]
  Activity: 52.8%
Sus scrofa [2]
  inhibition: Active
Sus scrofa [3]
  inhibition: Active
Sus scrofa [4]
  inhibition: Active
[5]
  Activity: 63.8%
[6]
  Activity: 40.5%
Sus scrofa [7]
  inhibition: inactive
Sus scrofa [8]
  Activity: Active
A549
  Activity: 15.3%
[9]
  Activity: 38.8%
Sus scrofa [10]
  inhibition: Active
[11]
  Activity: 16.6%
[12]
  Activity: 52.2%
[13]
  Activity: 55.8%
